The list is not random: actives were taken first. Their share in the collection is about 2.3%.
TRPC6 inh – mouse TRPC6 channel inhibitors, primary screen, cell-based, HEK293, membrane potential dye | ACh-evoked depolarization; hits give low values | actives 1.1% (n = 310,000) | B-score at 10 µM | Short transient receptor potential channel 6 (Mus musculus), Q61143;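 active means B-score under library mean minus 3 SD, initial fluorescence not abnormally high, positive integrated signal ratio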;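 further: B-score derived from integrated fluorescence ratio over the kinetic read; more negative B-score means stronger inhibition of depolarization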
TRPC6 act – mouse TRPC6 channel activators, primary screen, cell-based, HEK293, membrane potential dye; HEK293-TRPC6 membrane potential dye fluorescence; hits give high values; AID 2550, 2010; actives 0.13% (n = 310,000); B-score at 10 µM; Short transient receptor potential channel 6 (Mus musculus), Q61143;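 active means B-score of the integrated fluorescence ratio above library mean plus 3 SD, and starting fluorescence ratio within library mean plus 5 SD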;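 further: higher score means more depolarization so channel activation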
TRPC4 block – inhibitors of mouse TRPC4 channel, primary screen, Fluo4 calcium, HEK293 TRPC4beta/mu-opioid cells; Short transient receptor potential channel 4 (Mus musculus), Q9QUQ5; DAMGO-evoked Fluo4 calcium flux; hits give low values; B-score at 10 µM; actives 0.39% (n = 300,000);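 active means B-score over 3 SD under the library average, no early fluorescence shift, positive overall ratio signal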
Target sequence (Q9QUQ5 whole entry, looked up): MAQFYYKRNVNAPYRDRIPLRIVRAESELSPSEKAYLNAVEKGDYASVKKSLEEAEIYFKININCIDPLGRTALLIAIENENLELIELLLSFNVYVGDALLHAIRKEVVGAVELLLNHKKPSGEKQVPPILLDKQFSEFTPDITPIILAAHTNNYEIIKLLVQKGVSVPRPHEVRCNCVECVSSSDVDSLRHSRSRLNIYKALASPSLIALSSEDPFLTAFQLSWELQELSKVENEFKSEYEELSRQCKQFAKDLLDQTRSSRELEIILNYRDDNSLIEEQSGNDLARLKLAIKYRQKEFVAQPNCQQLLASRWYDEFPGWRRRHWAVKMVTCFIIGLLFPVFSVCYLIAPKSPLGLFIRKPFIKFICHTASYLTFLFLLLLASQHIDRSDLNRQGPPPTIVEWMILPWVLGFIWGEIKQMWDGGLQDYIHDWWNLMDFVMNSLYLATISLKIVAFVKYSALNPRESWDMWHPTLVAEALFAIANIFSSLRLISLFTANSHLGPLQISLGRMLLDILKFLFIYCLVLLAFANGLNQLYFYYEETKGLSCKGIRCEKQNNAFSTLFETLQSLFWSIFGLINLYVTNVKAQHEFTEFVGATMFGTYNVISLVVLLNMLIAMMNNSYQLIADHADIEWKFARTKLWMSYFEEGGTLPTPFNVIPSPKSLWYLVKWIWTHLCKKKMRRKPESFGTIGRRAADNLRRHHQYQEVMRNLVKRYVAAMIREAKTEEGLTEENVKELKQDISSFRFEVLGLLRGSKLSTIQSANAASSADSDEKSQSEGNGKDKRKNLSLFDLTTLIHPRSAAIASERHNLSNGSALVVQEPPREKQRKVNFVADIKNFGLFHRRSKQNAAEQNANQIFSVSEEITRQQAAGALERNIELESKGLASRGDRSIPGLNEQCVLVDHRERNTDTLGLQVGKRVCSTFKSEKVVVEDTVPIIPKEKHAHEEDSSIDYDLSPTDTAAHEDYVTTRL
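Signal: kinetic Fluo4 fluorescence imaging of calcium influx. Material: stable TRPC4beta/mu-opioid receptor HEK293 cells. Probe or stimulus: DAMGO in two steps, submaximal then maximal.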
TRPC4 PAM – positive allosteric modulators of TRPC4, primary screen, cell-based, mouse TRPC4beta, HEK293 mu-opioid, Fluo-4 calcium | Short transient receptor potential channel 4 (Mus musculus), Q9QUQ5 | DAMGO EC20, Fluo-4 Ca2+ flux; hits give high values | B-score at 10 µM | actives 0.42% (n = 310,000) | AID 2227, 2009;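 active means B-score of calcium response area above 5 SD of library B-scores, with initial fluorescence ratio within 5 SD of library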;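 further: B-score of integrated fluorescence ratio over time as area under calcium response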
TRPC4 act – activators of mouse TRPC4 channel, primary screen, Fluo4 calcium, HEK293 TRPC4beta/mu-opioid cells; Fluo4 calcium fluorescence; hits give high values; Short transient receptor potential channel 4 (Mus musculus), Q9QUQ5; B-score at 10 µM; actives 0.49% (n = 310,000);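 active means B-score above 5 SD of library B-scores, and initial fluorescence ratio not above library mean plus 5 SD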;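 further: positive B-score marks a calcium rise read as TRPC4 activation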
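System – HEK293 cells stably co-expressing mouse TRPC4beta and mu-opioid receptor · Signal – Fluo4 calcium-sensitive dye fluorescence, kinetic, 1 Hz baseline · Benchmarks – buffer (low) and maximal DAMGO (high) · Read-out – B score of integrated fluorescence ratio per well · Incubation – dye loading 45 min room temperature, 110 s kinetic read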
TRPC4 sel inh 2 – mouse TRPC4 off-target activity of TRPC6 inhibitors, second screen | shares compounds with TRPC6 inh | HEK293 TRPC4/MOR, membrane potential dye fluorescence; channel activated by saturating DAMGO dose | inhibition, % at 10 µM | actives 42% (n = 920) | AID 2776;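 active means compounds whose fluorescence signal differed from control wells by over 3 SD, either direction, in both duplicate plates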
TRPC4 spec – mouse TRPC4 modulation by TRPC6 hits, confirmation, selectivity assay for TRPC6 inhibitor project, cell-based, HEK293 TRPC4/mu-opioid, membrane potential dye. AID 2777, 2010. activity change, negative = inhibition, % at 10 µM. actives 61% (n = 920). shares compounds with TRPC6 inh. membrane potential fluorescence;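 active means rise or fall in signal beyond 3 SD of buffer-only wells in both replicate plates, either sign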;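 further: integrated kinetic ratio of fluorescence range over baseline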
HEK293 MPD ctr 2-1 – nonspecific membrane potential effects, parental HEK293, confirmation, counter-screen for TRPC6 inhibitor project, cell-based, second counter screen | shares compounds with TRPC6 inh | parental HEK293 membrane potential dye fluorescence; maximal acetylcholine challenge after compound addition | signal change vs control, % at 10 µM | actives 31% (n = 920) | AID 2779, 2010;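 active means membrane potential signal moving either way by over 3 SD of the maximum-effect control, in both duplicate plates, meaning non-specific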
HEK293 MPD ctr-1 – membrane potential modulation in parental HEK293, confirmation, counter-screen for TRPC6 inhibitor project, cell-based. AID 2780, 2010. shares compounds with TRPC6 inh. parental HEK293 membrane potential dye fluorescence. actives 60% (n = 920). membrane potential signal change, % at 10 µM;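 active means membrane potential signal shifting up or down by more than 3 SD of buffer-only wells, on both duplicate plates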
HEK293 MPD ctr-2 – parental HEK293 membrane potential modulation, confirmation, counter-screen for TRPC6 modulator project, cell-based; shares compounds with TRPC6 inh; membrane potential signal change, % at 10 µM; membrane potential dye fluorescence; actives 51% (n = 2,400);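 active means membrane potential signal moves up or down beyond 5 SD from buffer-only wells, on both duplicate plates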
HEK293 MPD ctr 2-2 – parental HEK293 nonspecific activity of TRPC6 modulators, second screen | shares compounds with TRPC6 inh | inhibition, % at 10 µM | membrane potential dye fluorescence; after compound, maximal acetylcholine stimulation | actives 14% (n = 2,400);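 active means membrane potential signal drops by more than 5 SD from the mean control signal, in both duplicate plates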;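 further: plate controls were acetylcholine ECmax control wells for no effect and buffer only wells for full effect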
TRPC4 ctr mod – TRPC4 modulation by TRPC6 hit compounds, confirmation, selectivity assay for TRPC6 modulator project, cell-based, HEK293 TRPC4/mu-opioid, membrane potential dye, mouse; shares compounds with TRPC6 inh; membrane potential fluorescence; percent change from control (negative = decrease, positive = increase), % at 10 µM; actives 69% (n = 2,400); AID 488927, 2010;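 active means membrane potential signal moved up or down beyond 5 SD of buffer control wells, in both duplicate plates, actives on both sides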;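 further: plate controls were assay buffer wells for no effect and DAMGO maximal-effect wells for full effect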
TRPC4 ctr inh 2 – second selectivity test of TRPC6 modulators against mouse TRPC4. HEK293 TRPC4/mu-opioid, membrane potential dye fluorescence; stimulated with maximal-effect DAMGO. AID 488928. actives 55% (n = 2,400). shares compounds with TRPC6 inh. inhibition, % at 10 µM;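 active means drop in membrane potential signal beyond 5 SD of the control wells in both duplicate plates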;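 further: TRPC4 counter screen for TRPC6 hits run under conditions tuned for TRPC6 not TRPC4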
TRPC6 inh conf – mouse TRPC6 channel inhibitors, confirmation, HEK293 cells, membrane potential dye, duplicate | shares compounds with TRPC6 inh | ACh-evoked depolarization | inhibition, % at 10 µM | actives 43% (n = 3,300) | AID 488960, 2010;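 active means fluorescence ratio falls more than 5 SD below the full-stimulation control mean, in both duplicate runs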;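 further: integrated fluorescence ratio of peak minus minimum over baseline after agonist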
TRPC6 act conf – mouse TRPC6 channel activators, confirmation, HEK293 cells, membrane potential dye, duplicate; HEK293-TRPC6 membrane potential dye fluorescence, FDSS; activation, % at 10 µM; shares compounds with TRPC6 inh; actives 11% (n = 2,800);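 active means ratio signal rise beyond 5 SD above unstimulated control wells' mean, seen in both duplicate runs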;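 further: plate controls were buffer EC0 wells for no effect and acetylcholine ECmax response for full effect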
Starred values were filed as active, the others as inactive; i = inactive; . = no result shown.

SMILES	TRPC6 inh	TRPC6 act	TRPC4 block	TRPC4 PAM	TRPC4 act	HEK293 MPD ctr-2	HEK293 MPD ctr 2-2	TRPC4 ctr mod	TRPC4 ctr inh 2	TRPC6 inh conf	TRPC6 act conf	others
O=C(NC1CCCCC1)C(c1ccncc1)N(C(=O)c1csnn1)c1ccccc1 (stereo not given)	i	i	i	i	i	.	.	.	.	.	.
O=C(CC1C(=O)NCCN1Cc1cccc(Oc2ccccc2)c1)NCCCn1cccn1 (stereo not given)	i	i	i	i	i	.	.	.	.	.	.
CCOc1ccc(-c2c[n+]3c(n2-c2ccccc2)CCCCC3)cc1	-5*	i	i	i	i	i	i	i	i	i	i
CCC(C)(C)NC(=O)C(c1cccn1C)N(C(=O)Cn1nnc2ccccc21)c1ccc(OC)cc1OC (stereo not given)	-8.1*	12*	i	i	i	124%*	i	44%*	41%*	38%*	68%*
COc1cc(/C=C2\SC(=S)N(NS(=O)(=O)c3ccccc3)C2=O)ccc1O	i	15*	i	i	i	490%*	74%*	64%*	i	i	57%*
COc1cccc(Cl)c1NC(=O)N1CCN(c2cc(C)nc3ccccc23)CC1	-9.7*	i	i	i	i	-146%*	i	-38%*	74%*	48%*	i
NC(=O)NC(CC(=O)N1CCc2ccccc2C1)c1ccc(Cl)cc1 (stereo not given)	i	i	i	i	i	.	.	.	.	.	.
CN1CCN(c2ccc(Nc3ccnc4cc(Cl)ccc34)cc2)CC1	-6.4*	i	i	i	i	-106%*	i	-24%*	52%*	46%*	i
O=C(CN(Cc1ccco1)C(=O)CNS(=O)(=O)c1ccc(F)cc1)NCCc1ccccc1	-5.3*	i	i	i	i	i	i	12%*	i	i	i
CN(C)CCCN(C(=O)c1ccco1)c1nc2c(F)cc(F)cc2s1	-7.1*	i	i	i	i	-158%*	i	-34%*	82%*	52%*	i
COc1ccc(C(=O)NNC(=S)Nc2ccccc2)cc1	i	i	i	i	i	.	.	.	.	.	.
Cc1ccc(C(=O)COC(=O)c2cc(=O)[nH]c3ccccc23)cc1C	i	i	i	i	i	.	.	.	.	.	.
Cc1nn(-c2ccc(Cl)nn2)c(=O)c2ccccc12	i	i	i	i	i	.	.	.	.	.	.
COc1ccc2[nH]c3c(c2c1)CCNC3C1CC=C(C)CC1 (stereo not given)	-6.3*	i	i	i	i	i	i	i	56%*	36%*	i
O=C(Nc1ccc(C2=NCCN2)cc1)c1ccc(C(=O)Nc2ccc(C3=NCCN3)cc2)c(Cl)c1	i	16*	i	i	i	307%*	i	54%*	i	i	154%*
COc1cccc2c3c(c(C)nc12)CCN3c1ccccc1	-8.5*	i	i	i	i	-182%*	i	-33%*	72%*	68%*	i
O=C(CN1CCOc2ccccc21)N1CCN(c2cccc(Cl)c2)CC1	-5.5*	i	i	i	i	i	i	i	36%*	i	i
Cc1[nH]n(C)c(=O)c1[N+](=O)[O-]	i	i	i	i	i	.	.	.	.	.	.
COCc1ccc(CN2CCCC(CO)(Cc3cccc(Cl)c3)C2)o1 (stereo not given)	i	i	i	i	i	.	.	.	.	.	.
CCSc1nc2sc3c(c2c2nnc(SCC(=O)NCc4ccco4)n12)CCCC3	i	i	i	i	i	.	.	.	.	.	.
Cc1ccccc1NC1=C/C(=N\S(=O)(=O)c2ccc(C(=O)O)cc2)c2ccccc2C1=O	i	i	i	i	i	.	.	.	.	.	.
Cc1cccnc1NC(=S)NC(=O)c1oc2ccccc2c1C	i	i	i	i	i	.	.	.	.	.	.
Cc1c(N2C(=O)CSC2c2ccco2)c(=O)n(-c2ccccc2)n1C (stereo not given)	i	i	i	i	i	.	.	.	.	.	.
Cc1cc(SCC(=O)N(C)CC(=O)Nc2ccc(F)cc2)nc2ccccc12	i	i	i	i	i	.	.	.	.	.	.

Screening results (PubChem BioAssay)
